# From PubChem
# The entries come from a sample that favours hits as a whole.
# INS promoter act: TRM-6 insulin promoter activation; TRM-6 cells (human fetal islet line), insulin promoter eGFP reporter, imaging; plate-scaled: unstimulated 0, stimulated control 100; AID 1296; actives 0.81% (n = 130,000); activation, % at 2 µM;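 active means activation at 2 µM above a set limit, confirmed on inspection of the cell images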;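 further: share of cells whose green reporter signal exceeds an intensity cutoff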
#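 Material: TRM-6 insulin promoter–eGFP reporter cells. Buffer or medium: Low-glucose (5.5 mM) medium with tamoxifen. Probe or stimulus: tamoxifen at 0.75 µM added at seeding for reporter induction. Times: tamoxifen pre-incubation 15 h overnight, then compound exposure 48 h at 37 °C. Detection: high-content imaging of fixed cells with Hoechst nuclear stain.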
# Numbers stand for hits; i = inactive.
SMILES,INS promoter act
CC(C)NC(=O)/C(C#N)=C\c1ccc(N(C)C)o1,560
O/N=C/c1cccnc1Sc1ccccc1,i
O=C(CCc1nc(-c2ccccc2)no1)Nc1cc(C(F)(F)F)ccc1Cl,i
CCOC(=O)C1CCCN(C2CC(=O)N(c3ccccc3)C2=O)C1 (stereo not given),i
CN(C)S(=O)(=O)c1ccc2oc(SCC(N)=O)nc2c1,i
Cc1c(C=O)c2ccccc2n1CC(=O)NCc1ccc2c(c1)OCO2,i
Cn1c(SCC(=O)C(C)(C)C)nnc1-c1ccncc1,i
N#C/C(=C/c1ccc(-c2ccccc2)o1)c1nc(-c2cccs2)cs1,456
CCCNC(=O)Cn1c(=O)/c(=C\c2ccc(-c3ccc([N+](=O)[O-])cc3)o2)s/c1=C\C(=O)C(C)(C)C,270
CS(=O)(=O)c1ccc2nc(NC(NC(=O)c3ccco3)(C(F)(F)F)C(F)(F)F)sc2c1,i
O=c1cc(NCCc2ccccc2)c2ccccc2o1,i
CCc1nnc(NC(=O)c2ccc3c(c2)C(=O)N(C(C)(C)C)C3=O)s1,i
Cn1nnc2cc(C(=O)NCc3ccco3)ccc21,i
Cc1ccc(-c2nc(C(=O)O)cs2)cc1,i
CCOC(=O)C(C(=O)N1CCOCC1)C1CCCCC1 (stereo not given),i
